Where a SMILES comes first, the peptide text is derived from it. [ ]: non-standard residue; d: D form. NMeY = CN[C@@H](Cc1ccc(O)cc1)C(=O)O; NMeT = CN[C@H](C(=O)O)[C@@H](C)O; dNMeL = CN[C@H](CC(C)C)C(=O)O

Data set [1] can be described thus: Intrinsic clearance in human liver microsomes by LC-MS/MS analysis. In kind it is ADME. The note with it: read-out: CLH. The procedure, abridged:
(§1)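 Compound at 1 µM with liver microsomes (CYP 0.25 µM) in 0.1 M potassium phosphate, pH 7.4, at 37 °C. Final solvent was 0.975% acetonitrile and 0.025% DMSO. Mix prewarmed 5 min, then started with 1.3 mM NADPH; no-NADPH controls were run. Sampled at 0–60 min into acetonitrile and followed by LC-MS/MS for substrate loss. T1/2 was scaled to CLint by the well-stirred model.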

A short description of data set [2]: Plasma clearance in male Wistar-Han rat at 0.4 mg/kg, iv. It is filed as ADME, organism-based. More on the design: dose 0.4 mg/kg, route intravenous. The procedure, abridged: (§2)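 Jugular vein-cannulated male Wistar-Hannover rats (230-250 g; n = 3) given a 30 s tail-vein bolus in SEDDS/dextrose or propylene glycol/20 mM sodium phosphate (pH 7.4) vehicles. Blood sampled 0.03–24 h via cannula into K2EDTA. Plasma proteins precipitated, LC-MS/MS. Non-compartmental: CLp = dose/AUC0-∞ (linear trapezoid); Vdss; T1/2 = 0.693/terminal log-linear slope.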

A short description of data set [3]: Volume of distribution at steady state in male Wistar-Han rat at 0.4 mg/kg, iv. In kind it is ADME, organism-based. More on the design: dose 0.4 mg/kg, route intravenous. The following applies: in vivo, read-out: Vdss. The procedure, abridged:
as §2

A short description of data set [4]: Terminal elimination half life in Wistar-Han rat at 0.4 mg/kg, iv. The note with it: in vivo, read-out: beta t1/2 (converted). In kind it is ADME, organism-based. Details: dose 0.4 mg/kg, route intravenous. The procedure, abridged:
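Jugular vein-cannulated male Wistar-Hannover rats (230–250 g, n = 3) received a tail-vein bolus over 30 s. Vehicle depended on compound: SEDDS/dextrose or propylene glycol/20 mM sodium phosphate pH 7.4. Blood was drawn at 0.03–24 h into K2EDTA and the plasma analyzed by LC-MS/MS. Non-compartmental analysis gave T1/2 = 0.693/|terminal ln-slope|.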

The nature of data set [5]: AUC (0 to infinity) in male Wistar-Han rat at 2.9 mg/kg, po. It is filed as ADME, organism-based. The following applies: plasma. Details: time infinity, dose 2.9 mg/kg, route oral. The procedure, abridged:
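Jugular vein-cannulated male Wistar-Hannover rats (230-250 g), n = 3, fasted overnight and fed after the 4 h sample; oral dosing in the i.v. formulations, except the SEDDS formulation used 90% water. Serial blood 0.083–24 h, K2EDTA plasma, LC-MS/MS against standard curve; non-compartmental AUC0-∞ by linear trapezoid rule.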

Data set [6] is described as follows: Oral bioavailability in male Wistar-Han rat at 2.9 mg/kg. It is filed as ADME, organism-based. The note with it: in vivo. The procedure, abridged: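 Male Wistar-Hannover rats (230-250 g, cannulated; n = 3) fasted overnight, fed after the 4 h sample, and dosed orally in the i.v. formulations or 10% SEDDS:90% water. Serial blood sampled 0.083–24 h into K2EDTA. Plasma measured by LC-MS/MS against a standard curve. Cmax and Tmax read from individual profiles; F = oral AUC0-∞ relative to i.v. AUC0-∞.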

Data set [7] is described as follows: Intrinsic clearance in rat liver microsomes by LC-MS/MS analysis. In kind it is ADME. The note with it: read-out: CLH. The procedure, abridged: as §1
Data set [8] in a line: Terminal elimination half life in Wistar-Han rat at 2.9 mg/kg, po. It is filed as ADME, organism-based. More on the design: dose 2.9 mg/kg, route oral. The following applies: in vivo, read-out: beta t1/2 (converted). The procedure, abridged:
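Male Wistar-Hannover rats (230–250 g, n = 3), jugular-cannulated, were fasted overnight and dosed by oral gavage. Vehicle depended on compound: SEDDS/water or propylene glycol/sodium phosphate pH 7.4. Blood was collected at 0.083–24 h into K2EDTA and the plasma analyzed by LC-MS/MS. Terminal half-life came from the non-compartmental ln-concentration slope.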

Data set [9] in a line: Lipophilicity, log D of the compound at pH 7.4 by shake-flask method. In kind it is physicochemical. The following applies: buffer.
The nature of data set [10]: Cmax in male Wistar-Han rat at 2.9 mg/kg, po. It is filed as ADME, organism-based. More on the design: dose 2.9 mg/kg, route oral. The note with it: in vivo. The procedure, abridged:
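Jugular vein-cannulated male Wistar-Hannover rats (230-250 g), n = 3, fasted overnight and fed after the 4 h sample. Single oral dose in compound-specific vehicles (10% SEDDS:90% water, or propylene glycol with 20 mM sodium phosphate pH 7.4). Serial blood at 0.083–24 h into K2EDTA. Plasma protein-precipitated with internal standard and analysed by LC-MS/MS. Cmax read directly from individual concentration–time curves.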

Data set [11] is described as follows: AUC (0 to infinity) in male Wistar-Han rat at 0.4 mg/kg, iv. It is filed as ADME, organism-based. Details: time infinity, dose 0.4 mg/kg, route intravenous. The note with it: plasma. The procedure, abridged: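 Jugular vein-cannulated male Wistar-Hannover rats (230-250 g), n = 3, fed ad libitum; 30 s tail-vein injection in 10% SEDDS:90% sterile dextrose, 1:1 propylene glycol:20 mM sodium phosphate (pH 7.4), or 10% propylene glycol:90% 20 mM sodium phosphate (pH 7.4). Blood via cannula to 24 h, K2EDTA plasma, LC-MS/MS against standard curve; non-compartmental AUC0-∞ by linear trapezoid rule.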

Regarding `CC(C)C[C@@H]1NC(=O)[C@H](Cc2ccc(O)cc2)N(C)C(=O)[C@H]2CCCN2C(=O)[C@H](CC(C)C)NC(=O)[C@H]([C@@H](C)O)N(C)C(=O)[C@@H](CC(C)C)N(C)C1=O` (cyclo(L[dNMeL][NMeT]L[dP][NMeY])), the CLint scaled in data set [1] was found to be 89 mL/min/kg; in data set [7] it was 44 mL/min/kg. Also, the clearance in [2] stood at 63.6 mL/min/kg. Further, the Vd in data set [3] is 3.8 L/kg. For the same compound, the half-life is 61.8 min in data set [4] and 55.2 min in [8]. Besides, the AUC(0-inf) in [5] amounted to 201 ng·h/mL; in [11], 109 ng·h/mL. The bioavailability in data set [6] amounted to 23.8%. In data set [9], this compound showed a logD of 3.17. Further, the Cmax in data set [10] is 105 ng/mL.

(Values after ChEMBL document CHEMBL3217723, “Optimizing PK properties of cyclic peptides: the effect of side chain substitutions on permeability and clearance()” (Medchemcomm, 2012).)
